High-throughput results as filed in PubChem BioAssay.
SENP1 FRET inh: blocks the human SENP1 SUMO protease catalytic domain | AID 624204 | 0.21% of 360,000 active | recombinant SENP1 catalytic domain, CyPet-SUMO1-YPet FRET cleavage | inhibition, % at 10 µM;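 active means inhibition at least 30% at 10 µM, raw YFP signal under a set limit, fluorescence ratio 0.5 to 1.5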
Target sequence (Q9P0U3 419-644 limits assumed): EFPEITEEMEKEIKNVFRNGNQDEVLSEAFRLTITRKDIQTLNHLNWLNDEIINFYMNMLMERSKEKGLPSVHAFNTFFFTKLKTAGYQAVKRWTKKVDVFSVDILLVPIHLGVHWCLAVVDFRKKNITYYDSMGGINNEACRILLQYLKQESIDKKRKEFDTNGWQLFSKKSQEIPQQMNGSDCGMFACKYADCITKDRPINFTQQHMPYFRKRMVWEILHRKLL
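Material: hSENP1 catalytic domain, recombinant; medium: Tris pH 8 with BME, BSA, NP40 and catalase; compound: single concentration of 10 µM compound, 0.5% DMSO final; technique: FRET read of cyan and yellow fluorescence; timing: 50 min enzyme reaction, room temperature, light-protected; reagent: SFCypet-SUMO1-SFYpet substrate at 25 nM; control set: no-enzyme low, enzyme-DMSO high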
Rpn11 inh: blocks the human proteasome subunit Rpn11 | O00487 | human 26S proteasome, Ub4-pepOG fluorescence polarization; 20S core pre-blocked with epoxomicin | inhibition, % at 20 µM | 0.59% of 360,000 active;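 active means inhibition at 20 µM, scaled to each plate's controls, above about 33%, limit read from the data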
HNF4A DNA FP: change in binding of human HNF4 alpha to DNA. 0.3% of 360,000 active. P41235. activity change, % at 10 µM. HNF4a-FITC DNA binding, fluorescence polarization, 1 h; in the data active means activity change above about 30%, passing the limit was not always enough
TPT1 inh: blocks Candida albicans tRNA 2'-phosphotransferase; recombinant caTPT1, FP RNA substrate dephosphorylation; inhibition, % at 5 µM; 0.81% of 300,000 active;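 active means inhibition above the mean of all tested compounds plus 3 SD, set per screening campaign, cut at about 24% in these data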
CSN deneddyl inh: inhibitors of human CSN-mediated cullin deneddylation; Q92905; Purified CSN, SCF-Nedd8-OG deneddylation, fluorescence polarization; inhibition, % at 12.5 µM; 0.38% of 360,000 active;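 active means pattern-corrected inhibition above about 35%, with an unprinted fluorescence ratio check between 0.5 and 1.5, limit read from the data, passing the limit was not always enough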
Target sequence (Q92905 whole entry, looked up, one chain of several): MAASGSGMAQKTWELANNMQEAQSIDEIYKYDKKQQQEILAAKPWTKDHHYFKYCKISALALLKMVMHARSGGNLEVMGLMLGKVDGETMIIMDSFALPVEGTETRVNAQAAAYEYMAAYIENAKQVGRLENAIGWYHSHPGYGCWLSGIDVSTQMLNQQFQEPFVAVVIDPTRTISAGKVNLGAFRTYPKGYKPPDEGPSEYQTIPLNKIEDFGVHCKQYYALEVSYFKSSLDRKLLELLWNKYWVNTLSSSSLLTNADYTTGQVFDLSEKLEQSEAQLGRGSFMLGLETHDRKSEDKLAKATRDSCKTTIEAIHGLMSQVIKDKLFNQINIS
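assay system = purified human Csn5 enzyme expressed in HEK293T cells | amount = 0.24 nM enzyme | buffer or medium = Tris/NaCl/DTT buffer, pH 7.5 | reagent = 10 nM SCFSkp2-Nedd8OG | compound = one concentration, 12.5 µM, 0.25% DMSO | times = 90 min reaction at room temperature | signal = FP | read-out basis = % inhibition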
ATG4B inhibitor: ATG4B (human) cysteine protease inhibition; inhibition, % at 8.33 µM; 0.51% of 340,000 active; ATG4B cleavage of LC3-PLA2, NBD-HPC fluorescence, 1 h; Q9Y4P1; in the data active means inhibition above about 40%
ATG4B confirm: confirmation of human ATG4B inhibitors. shares compounds with ATG4B inhibitor. ATG4B protease fluorescent substrate cleavage assay. inhibition, % at 8.33 µM. 92% of 320 active; in the data active means inhibition above about 39%
PLA2 ctr: counter-screen for ATG4B inhibitors: human phospholipase A2 | shares compounds with ATG4B inhibitor | purified PLA2, NBD-C6-HPC fluorescence, 45 min | inhibition, % at 8.33 µM | 66% of 1,600 active; in the data active means inhibition above about 50%
Target sequence (P04054 whole entry, looked up): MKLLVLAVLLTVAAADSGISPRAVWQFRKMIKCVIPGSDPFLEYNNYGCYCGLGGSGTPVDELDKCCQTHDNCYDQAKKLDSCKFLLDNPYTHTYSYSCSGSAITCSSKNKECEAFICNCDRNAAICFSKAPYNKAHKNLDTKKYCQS
Hits are given with their value; 0 = inactive; - = no result shown. An excerpt weighted towards active compounds, which were near 2% of everything screened.

SMILES | SENP1 FRET inh | Rpn11 inh | HNF4A DNA FP | TPT1 inh | CSN deneddyl inh | ATG4B inhibitor | PLA2 ctr | others
CCn1c(C(=O)N2CCc3ccccc3C2)cc2oc3ccccc3c21 | 0 | 0 | 0 | 0 | 0 | 43 | 72
CCN1C(=O)[C@H]2[C@H]3CN=C(SCC(=O)c4ccccc4)N3[C@@](CC)(C(=O)OC)[C@H]2C1=O | 0 | 0 | 0 | - | 0 | 0 | -
Cc1ccc(C2=Nc3ccc(Br)cc3C(c3ccncc3)=NN2)cc1 | 0 | 0 | 0 | 0 | 0 | 44 | 0
CCCCCCCCN1[C@@H](CC(=O)O)c2cc(C(F)(F)F)ccc2S1(=O)=O | 0 | 0 | 0 | 0 | 0 | 0 | -
O=C(CCc1nc2sc3c(c2c(=O)[nH]1)CCCC3)NCCc1ccc(Cl)cc1 | 0 | 0 | 0 | - | 0 | - | -
COc1cccc(C(C(=O)NCc2ccccc2)N2CCN(CCN3CCOCC3)CC2)c1OC (stereo not given) | 0 | - | 0 | - | 0 | - | -
Cc1nn(Cc2c(Cl)cccc2Cl)c(C)c1NC(=O)CCCn1nc([N+](=O)[O-])c(Cl)c1C | 0 | 0 | 0 | 0 | 0 | 46 | 0 | ATG4B confirm=70
CC1CC1c1ccc(/C=C(\C#N)C(=O)Nc2ccccc2Cl)o1 (stereo not given) | 0 | 0 | 0 | 0 | 0 | 41 | 51
Cc1cccc(C)c1-n1cccc1/C=C1\SC(=S)N(c2cccc(C(=O)O)c2)C1=O | 0 | 0 | 0 | 0 | 0 | 91.1 | 85.1
NC(=O)Cc1ccc(C(=O)c2ccc(Cl)cc2)s1 | 0 | 0 | 0 | 0 | 0 | 57.3 | 50.8
CC(C)C(=O)Nc1sc2c(c1C(N)=O)CCN(Cc1ccccc1)C2 | 0 | 0 | 0 | 0 | 0 | 0 | -
O=C(c1ccoc1)N1CCCC(Nc2ccc(F)c(F)c2)C1 (stereo not given) | 0 | 0 | 0 | 0 | 0 | 0 | -
CC(C)c1ccc(NC2CCCN(C(=O)c3ccc(N4CCOCC4)cc3)C2)cc1 (stereo not given) | 0 | 0 | 0 | 0 | 0 | 77 | 82
O=C(c1cc(-c2ccco2)on1)N1CCc2ccccc2C1 | 0 | 0 | 0 | 0 | 0 | 46.2 | 58.5
COc1ccc(/C=C2\SC(=S)N(CCCC(=O)NNC(=O)c3ccccc3O)C2=O)cc1 | 0 | 0 | 0 | 0 | 0 | 49.1 | 0
CCCCn1c(/N=C/c2ccc3c(c2)OCO3)nc2ccccc21 | 0 | 0 | 0 | 0 | 0 | 0 | -
Cc1ccc(OC(C)C(=O)Nc2ccccc2C(=O)N2CCN(C)CC2)cc1 (stereo not given) | 0 | 0 | 0 | 0 | 0 | 0 | -
COc1ccc(C(=O)c2ccc3oc(-c4ccc(OC)cc4)c(-c4ccc(O)cc4)c3c2)cc1 | 0 | 0 | 0 | - | 0 | 0 | -
CC1CCN(C(=O)Nc2ccc3nsnc3c2)CC1 | 0 | 0 | 0 | 0 | 0 | 0 | -
Cc1nn(Cc2ccccc2)c(C)c1NC(=O)CCCn1nc([N+](=O)[O-])c(Cl)c1C | 0 | 0 | 0 | 0 | 0 | 0 | -
O=c1cc(Nc2cccc(Br)c2)[nH]c(=O)[nH]1 | 0 | 0 | 0 | 0 | 0 | 0 | -
Fc1ccc(Nc2nc(N/N=C/c3ccco3)nc(N3CCCCC3)n2)cc1 | 0 | 0 | 0 | 0 | 0 | 63.9 | 77.6
COc1ccc([C@H]2CC(=O)C=C(c3ccc(CNC(=O)OC(C)(C)C)cc3)C2)cc1 | 0 | 0 | 0 | - | 0 | 0 | -
O=C1CN(C(=O)COC(=O)c2cccs2)c2ccccc2N1 | 0 | 0 | 0 | - | 0 | 0 | -
Cc1nnc(SCc2nnc(-c3cccs3)o2)n1C | 0 | 0 | 0 | 0 | 0 | 0 | -
SMILES | SENP1 FRET inh | Rpn11 inh | HNF4A DNA FP | TPT1 inh | CSN deneddyl inh | ATG4B inhibitor | PLA2 ctr | others
O=C(O)c1cc2c(ncc3c(=O)n(-c4ccccc4)[nH]c32)s1 | 0 | 0 | 0 | - | 0 | - | -
COc1cc(OC)cc(C(=O)NC(C(=O)NNC(=O)CN(C)S(=O)(=O)c2ccc(C)cc2)C(C)C)c1 (stereo not given) | 0 | 0 | 0 | - | 0 | 0 | -
CSCc1c(C(=O)N2CCCc3ccccc32)oc2ccccc12 | 0 | 0 | 0 | - | 0 | 61.4 | 77.7
Cc1ccccc1CNC(=O)c1ccc(CSCc2ccccc2)cc1 | 0 | 0 | 0 | 0 | 0 | 49 | 68
C#CC(C)(O)C1CC(CC(=O)O)C1(C)C (stereo not given) | 0 | 0 | 0 | - | 0 | 0 | -
CCC(NC(=S)NCc1ccc(F)cc1)c1ccc(C(C)C)cc1 (stereo not given) | 0 | 0 | 0 | 0 | 0 | 53.9 | 76.8
CCCCCC(=O)N1C[C@@H](n2cc(C3CC3)nn2)[C@H](O)C[C@@H]1c1ccccc1 | 0 | 0 | 0 | - | 0 | - | -
CN1CCN(C(=O)CCN2C(=O)/C(=C\c3ccc(F)cc3)SC2=S)CC1 | 0 | 0 | 0 | - | 0 | 0 | -
Cc1cccc(N2CCN(S(=O)(=O)c3ccc4c(c3)CCN4C(=O)CCC(=O)O)CC2)c1C | 0 | 0 | 0 | 0 | 0 | 41 | 0
CCc1ccc2nc(SCC(=O)N3CCCCC3)c(C#N)cc2c1 | 0 | 0 | 0 | 0 | 0 | 0 | -
O=C(O)c1ccc2c(c1)C(=O)/C(=C/c1ccccc1)C2=O | 0 | 0 | 0 | 0 | 0 | 0 | -
Cc1ccc(S(=O)(=O)N2CCCC2=O)c(C)c1N(C)S(C)(=O)=O | 0 | 0 | 0 | 0 | 0 | 0 | -
CC1CCCCN1C(=O)Cn1cnc2cc([N+](=O)[O-])ccc2c1=O (stereo not given) | 0 | 0 | 0 | 0 | 0 | 0 | -
CC#CC(=O)N1CCC(CCc2ccccc2)(C(=O)OCC)CC1 | 0 | 0 | 0 | 0 | 0 | 48.6 | 0
O=C(CCC1CCCC1)Nc1ccccc1-c1ccccc1 | 0 | 0 | 0 | 0 | 0 | 45 | 50
COc1ccc(N=Cc2c(O)[nH]c3ccccc23)cc1 | 0 | 0 | 0 | 0 | 0 | 0 | -
CN(C(=O)c1ccc2c(c1)OCO2)C1(C)CCS(=O)(=O)C1 (stereo not given) | 0 | 0 | 0 | 0 | 0 | 0 | -
c1ccc(C2=Nc3c(ccc4ccccc34)C(c3ccncc3)=NN2)cc1 | 0 | 0 | 0 | 0 | 0 | 47 | 71
CCOc1c(Br)cc(C(N)=O)cc1OC | 0 | 0 | 0 | 0 | 0 | 0 | -
O=C(Nc1cccc(Cl)c1N1CCCC1)c1ccc(Br)o1 | 0 | 0 | 0 | 0 | 0 | 56 | 56
c1ccc(OCc2nnnn2-c2ccccc2)cc1 | 0 | 0 | 0 | 0 | 0 | 42.1 | 0
CCCc1ccc(C(C)NC(=S)NCc2ccc(F)cc2)cc1 (stereo not given) | 0 | 0 | 0 | 0 | 0 | 59.0 | 70.2
CCc1cccc(NC(=O)CCCn2nc(CC)n3c(cc4occc43)c2=O)c1 | 0 | 0 | 0 | 0 | 0 | 0 | -
CCCOc1ccc(C2=NNC(c3cccs3)=Nc3ccc(OC)cc32)cc1 | 0 | 0 | 0 | 0 | 0 | 49 | 77
